Some results are limits rather than exact numbers.

For data set [1], the system named is Rattus norvegicus. Description: Rat PCA Test(50% inhibition of spot areas)in the female albino rats after (ip) administration in 10% aqueous acacia gum; value ranges from 145-288. Type of data set: functional. As to conditions: read-out: ID50 (the source's name). In short, it runs like this:
(§1)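 Female albino rats (200–250 g) received intradermal ventral injections of rat anti-egg-albumin antiserum; donors were raised with egg albumin im plus H. pertussis ip, and serum was taken at 12 days. 24 h later, compound was given ip in 10% acacia gum (10 mL/kg), 10 rats/group. Challenge 30 min later was iv 0.3% egg albumin plus 1% Evans blue. Blued areas were measured 30 min after challenge.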

For data set [2], the system named is Cavia porcellus. Description: Antibronchospatic activity determined by histamine stimulated bronchospasm inhibition in guinea pigs after(i.v.) administration. Type of data set: functional, Bronchiole. Put shortly:
(§2)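 Guinea pigs, Konzett–Rössler preparation. Bronchospasm was induced with histamine. Compound was given iv (1 mL/kg) 1 min before the agonist, dissolved in saline or saline with slight excess HCl or CH3SO3H (pH 3.5–4). Three doses were tested in duplicate, chosen to give 20–90% inhibition. ID75 was read graphically from log dose–response curves.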

Data set [3] in a line: In vivo toxic effect was determined in mouse after oral administration with 10% aqueous acacia gum; value ranges from 3.08-6.27. It counts as toxicity, organism-based. In short, it runs like this:
(§3)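 Female albino mice, 20-30 g. Compound given orally as solution or suspension in 10% aqueous acacia gum, 10 animals per dose. Deaths recorded over 7 days.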

Data set [4] in a line: In vivo toxic effect was determined in mouse after oral administration with 10% aqueous acacia gum; value ranges from 0.94-1.65. Type of data set: toxicity, organism-based. Put shortly: as §3
A short description of data set [5]: In vivo toxic effect was determined in mouse after intraperitoneal administration with 10% aqueous acacia gum; value ranges from 0.54-0.99. Type of data set: toxicity, organism-based. The settings on record: ip. Put shortly:
(§4)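 Female albino mice (20-30 g), 10 animals per dose, dosed intraperitoneally with compound in solution or suspension; compounds tested as salts unless noted. Mortality was recorded over 7 days.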

Data set [6] in a line: In vivo toxic effect was determined in mouse after oral administration with 10% aqueous acacia gum;Value ranges from(1.30-1.80). Type of data set: toxicity, organism-based. In short, it runs like this:
as §3

Data set [7] is described as follows: In vivo toxic effect was determined in mouse after intraperitoneal administration with 10% aqueous acacia gum; value ranges from 0.41-0.93. It counts as toxicity, organism-based. The settings on record: ip. Put shortly: as §4
The test system of data set [8] is Rattus norvegicus. In words: Rat PCA Test(50% inhibition of spot areas)in the female albino rats after (ip) administration in 10% aqueous acacia gum; Value ranges from(42-57). It counts as functional. The settings on record: read-out: ID50 (the source's name). In short, it runs like this:
as §1

Data set [9] relates to Rattus norvegicus. Description: Rat PCA Test(50% inhibition of spot areas)in the female albino rats after oral administration in 10% aqueous acacia gum; value ranges from 80-141. Type of data set: functional. As to conditions: read-out: ID50 (the source's name). In short, it runs like this:
(§5)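 Female rats (200-250 g) were passively sensitized by ventral intradermal anti-egg-albumin antiserum. This was raised in rats by intramuscular 1% egg albumin plus ip H. pertussis vaccine, with serum taken at 12 days. After 24 h, groups of 10 were dosed orally with compound or vehicle (10 mL/kg). At 60 min, iv challenge used 0.3% egg albumin with 1% Evans blue. Blued areas were measured after 30 min.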

Data set [10] relates to Rattus norvegicus. Description: Rat PCA Test(50% inhibition of spot areas)in the female albino rats after (ip) administration in 10% aqueous acacia gum; value ranges from 45-69. Type of data set: functional. The settings on record: read-out: ID50 (the source's name). In short, it runs like this: as §1
Data set [11] in a line: In vivo toxic effect was determined in mouse after intraperitoneal administration with 10% aqueous acacia gum; value ranges from 0.48-0.77. Type of data set: toxicity, organism-based. As to conditions: ip. In short, it runs like this:
as §4

A short description of data set [12]: In vivo toxic effect was determined in mouse after oral administration with 10% aqueous acacia gum; value ranges from 1.23-1.71. It counts as toxicity, organism-based. In short, it runs like this:
as §3

The subject of data set [13] is Rattus norvegicus. In words: Rat PCA Test(50% inhibition of spot areas)in the female albino rats after oral administration in 10% aqueous acacia gum. As to conditions: read-out: ID50 (the source's name). It counts as functional. Put shortly: as §5
Data set [14] is described as follows: In vivo toxicity in mouse after oral administration with 10% aqueous acacia gum. It counts as organism-based. In short, it runs like this:
as §3

Data set [15] deals with Rattus norvegicus. Description: Rat PCA Test(50% inhibition of spot areas)in the female albino rats after (ip) administration in 10% aqueous acacia gum; value ranges from 164-246. As to conditions: read-out: ID50 (the source's name). Type of data set: functional. In short, it runs like this: as §1
Data set [16] can be described thus: In vivo toxic effect was determined in mouse after intraperitoneal administration with 10% aqueous acacia gum; value ranges from 1.35-1.82. Type of data set: toxicity, organism-based. As to conditions: ip. Put shortly: as §4
The test system of data set [17] is Rattus norvegicus. Description: Rat PCA Test(50% inhibition of spot areas)in the female albino rats after (ip) administration in 10% aqueous acacia gum. It counts as functional. The settings on record: read-out: ID50 (the source's name). In short, it runs like this: as §1
Data set [18] can be described thus: In vivo toxic effect was determined in mouse after intraperitoneal administration with 10% aqueous acacia gum; value ranges from 0.56-0.94. Type of data set: toxicity, organism-based. As to conditions: ip. In short, it runs like this:
as §4

Data set [19] in a line: In vivo toxic effect was determined in mouse after intraperitoneal administration with 10% aqueous acacia gum; value ranges from 0.39-0.70. Type of data set: toxicity, organism-based. As to conditions: ip. Put shortly:
as §4

In data set [20] the test system is Rattus norvegicus. Description: Rat PCA Test(50% inhibition of spot areas)in the female albino rats after ip administration in 10% aqueous acacia gum; Value ranges from(26-134). It counts as functional. The settings on record: read-out: ID50 (the source's name). Put shortly:
(§6)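 Antiserum came from female rats given 1% egg albumin in 0.9% NaCl intramuscularly plus Haemophilus pertussis vaccine (2 × 10^10 organisms) intraperitoneally, and was collected 12 days later. Recipient rats (200-250 g) got it intradermally at a ventral site. After 24 h, groups of 10 received vehicle or compound ip. At 30 min they were challenged iv with 0.3% egg albumin plus 1% Evans blue. Blued skin areas were measured 30 min later.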

The nature of data set [21]: In vivo toxic effect was determined in mouse after intraperitoneal administration with 10% aqueous acacia gum; value ranges from (0.47-0.85). Type of data set: toxicity, organism-based. As to conditions: ip. In short, it runs like this:
as §4

Data set [22] concerns Rattus norvegicus. In words: Rat PCA Test(50% inhibition of spot areas)in the female albino rats after ip administration in 10% aqueous acacia gum. As to conditions: read-out: ID50 (the source's name). It counts as functional. In short, it runs like this:
as §6

In data set [23] the test system is Cavia porcellus. In words: Antibronchospatic activity was determined by inhibition of histamine stimulated bronchospasm in guinea pigs after (iv) administration. It counts as functional, Bronchiole. Put shortly: as §2

Turning to `COc1cccc(N2CCN(CCC(=O)Nc3ccc([N+](=O)[O-])cc3)CC2)n1.Cl`, in the data set with Rattus norvegicus [1], the ED50 came out at 204 µmol/kg. The same compound displayed an ID75 in the data set with Cavia porcellus [2] of 0.16 µM/kg. Also, in data set [3], the LD50 stood at 4390 µmol/kg.
Turning to `CC(=O)c1cccc(NC(=O)CCN2CCN(c3ccccn3)CC2)c1.Cl.Cl`, the ID75 in the data set on Cavia porcellus [2] turned out to be 0.2 µM/kg. The values for the LD50 in [4] and in data set [5] were 1110 µmol/kg and 680 µmol/kg, respectively.
As for `CC(=O)c1ccc(NC(=O)CCN2CCN(c3ccccn3)CC2)cc1.Cl.Cl`, the figures for the LD50 in data set [6] and in data set [7] were 1500 µmol/kg and 480 µmol/kg, respectively. The same compound yielded an ID75 with Cavia porcellus [2] of 0.02 µM/kg. In addition, in the data set with Rattus norvegicus [8], the ED50 stood at 49 µmol/kg.
Take `COc1cccc(N2CCN(CCC(=O)Nc3ccc(N)cc3)CC2)n1.Cl.Cl`: the ED50 in the data set on Rattus norvegicus [9] stood at 106 µmol/kg; in the data set on Rattus norvegicus [10], 56 µmol/kg. The figures for the LD50 in data set [11] and in data set [12] were 530 µmol/kg and 1600 µmol/kg, respectively. In the data set on Cavia porcellus [2], this compound yielded an ID75 of 0.4 µM/kg.
For the compound `NC(=O)Nc1ccc(NC(=O)CCN2CCN(c3ccccn3)CC2)cc1`, the ED50 in the data set with Rattus norvegicus [13] is > 271 µmol/kg; with Rattus norvegicus [15], 194 µmol/kg. In data set [14], the LD50 was > 8100 µmol/kg. Besides, in the data set with Cavia porcellus [2], the ID75 came out at 0.25 µM/kg.
Regarding `COC(=O)CC(C)N1CCN(c2ccccn2)CC1.O=C(O)/C=C\C(=O)O.O=C(O)/C=C\C(=O)O` (centres undefined), in the data set with Cavia porcellus [2], the ID75 is 2.37 µM/kg. Besides, the LD50 in data set [16] was 1350 µmol/kg. In addition, the ED50 in the data set on Rattus norvegicus [17] was > 404 µmol/kg.
In the case of `Cc1cc(C)c(C)c(NC(=O)CN2CCN(c3ccccn3)CC2)c1C`, the ID75 in the data set with Cavia porcellus [2] is >23.5 µM/kg. For the same compound, the ED50 in the data set on Rattus norvegicus [17] was > 212 µmol/kg. This compound also displayed an LD50 in data set [18] of 650 µmol/kg.
In [19], `Cc1cc([N+](=O)[O-])cc(C)c1C(=O)NCCN1CCN(c2ccccn2)CC1.Cl.Cl` displayed an LD50 of 530 µmol/kg. Moreover, the ED50 in the data set on Rattus norvegicus [20] is 78 µmol/kg. Besides, the ID75 with Cavia porcellus [2] came out at 4.6 µM/kg.
Take `CCCCOc1cc(C(=O)NCCN2CCN(c3ccccn3)CC2)c2ccccc2n1.Cl.Cl`: the LD50 in data set [21] stood at 540 µmol/kg. The ED50 with Rattus norvegicus [22] was > 175 µmol/kg. In the data set on Cavia porcellus [23], this compound returned an ID75 of 8.15 µM/kg.
Take `O=C(CCN1CCN(c2ccccn2)CC1)Nc1ccc(NC(=O)Nc2ccccc2)cc1`: in data set [14], the LD50 is > 6700 µmol/kg. Further, the ID75 with Cavia porcellus [2] turned out to be 0.31 µM/kg. Further, the ED50 in the data set on Rattus norvegicus [17] was > 225 µmol/kg.

The LD50 is the dose at which mortality reaches 50%.

(Values after ChEMBL document CHEMBL1123658, “1-(2-pyridinyl)piperazine derivatives with antianaphylactic, antibronchospastic, and mast cell stabilizing activities” (J Med Chem, 1987).)
